Laboratory results from ChEMBL document CHEMBL1122641, “Synthesis and pharmacological activity of some 9-substituted delta 8-tetrahydrocannabinol analogues” (1984).

Legend:
Type in all cases: functional
[1] = tested on: Mus musculus; test: Evaluation of hypothermia (after 1h) resulting from iv administration of compound at dose 40 mg/kg
Summary of the method: (§1)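 Male ICR mice (22-30 g), housed in the laboratory 24 h before treatment; ambient 21-24 °C recorded. Rectal temperature was taken by thermistor probe (inserted 25 mm) just before iv injection of vehicle or drug (0.1 mL/10 g), then at 10-min intervals to 60 min. Value is the pre-injection minus 60-min temperature difference. At least six mice per dose.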

[2] = tested on: Mus musculus; test: Evaluation of hypothermia (after 1h) resulting from iv administration of compound at dose 30 mg/kg; summary of the method: as §1
[3] = tested on: Mus musculus; test: Evaluation of hypothermia (after 1h) resulting from iv administration of compound at dose 20 mg/kg; summary of the method: as §1
[4] = tested on: Mus musculus; test: Evaluation of spontaneous activity administered by iv route in mice
Summary of the method: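 Male ICR mice (22-30 g), housed 24 h before treatment. Given vehicle or drug iv (0.1 mL/10 g), then immediately placed singly in photocell activity chambers; beam interruptions counted for 10 min. Counts expressed as percent of vehicle control. ED50 (mg/kg) with 95% confidence limits by Litchfield-Wilcoxon method. At least six mice per dose.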

[5] = tested on: Mus musculus; test: Evaluation of hypothermia (after 1h) resulting from iv administration of compound at dose 10 mg/kg; summary of the method: as §1
[6] = tested on: Mus musculus; test: Evaluation of hypothermia (after 1h) resulting from iv administration of compound at dose 60 mg/kg; summary of the method: as §1
[7] = tested on: Mus musculus; test: Evaluation of hypothermia (after 1h) resulting from iv administration of compound at dose 5 mg/kg; summary of the method: as §1
[8] = tested on: Mus musculus; test: Evaluation of hypothermia (after 1h) resulting from iv administration of compound at dose 100 mg/kg; summary of the method: as §1

| Compound | Hypothermic effect [1] | Hypothermic effect [2] | Hypothermic effect [3] | ED50 [4] [mg/kg] | Hypothermic effect [5] | Hypothermic effect [6] | Hypothermic effect [7] | Hypothermic effect [8] |
| --- | --- | --- | --- | --- | --- | --- | --- | --- |
| CCCCCc1cc(O)c2c(c1)OC(C)(C)[C@@H]1CC=C(C(C)O)CC21 (stereo partly drawn) | 1.3 | 0.8 | 0 | 27 | – | – | – | – |
| CCCCCc1cc(O)c2c(c1)OC(C)(C)[C@@H]1CC=C(CCCC)CC21 (stereo partly drawn) | – | 4.3 | – | 32 | 0.3 | 5 | – | – |
| CCCCCc1cc(O)c2c(c1)OC(C)(C)[C@@H]1CC=C(C)CC21 (stereo partly drawn) | – | – | 3.4 | 7.1 | 1 | – | 0.9 | – |
| CCCCCc1cc(O)c2c(c1)OC(C)(C)[C@@H]1CC=C(C(O)CC)CC21 (stereo partly drawn) | – | -0.2 | – | 39 | 0.4 | 1.3 | – | – |
| CCCCCc1cc(O)c2c(c1)OC(C)(C)[C@@H]1CC=C(Cc3ccccc3)CC21 (stereo partly drawn) | – | 1.1 | 0.9 | 32 | 1.3 | 1.5 | – | – |
| CCCCCc1cc(O)c2c(c1)OC(C)(C)[C@@H]1CC=C(C(C)C)CC21 (stereo partly drawn) | – | 0.8 | 1.2 | 26 | – | 1.3 | – | – |
| CCCCCc1cc(O)c2c(c1)OC(C)(C)[C@@H]1CC=C(CCc3ccccc3)CC21 (stereo partly drawn) | 0.3 | 0.3 | – | 43 | – | 0.9 | – | – |
| CCCCCc1cc(O)c2c(c1)OC(C)(C)[C@@H]1CC=C(c3ccccc3)CC21 (stereo partly drawn) | – | 1.6 | – | 67 | – | 0.3 | – | 2.2 |
